Values after ≈ are worked out from the molar mass of the structure shown.
Tests used:
Type in all cases: functional
[1] = tested on: Streptococcus pneumoniae; assay: Antimicrobial activity against drug-resistant Streptococcus pneumoniae isolate 1635 after 14 passages with azithromycin measured after 10 antibiotic-free subculture by multi-step resistance selection technique
Method in brief: (§1)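 Mutants selected by daily broth passage in subinhibitory drug in cation-adjusted Mueller-Hinton broth with 5% lysed horse blood. Stability was tested by 10 daily passages on blood agar without antibiotic, then macrodilution MIC.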

[2] = tested on: Streptococcus pneumoniae; assay: Antimicrobial activity against drug-resistant Streptococcus pneumoniae isolate 3274 after 50 passages by multi-step resistance selection technique
Method in brief: (§2)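 Daily serial passage in subinhibitory drug levels in 1 ml cation-adjusted Mueller-Hinton broth with 5% lysed horse blood; fresh broth for tigecycline. Each day, 10 μl were taken from the tube one to two dilutions below the MIC whose turbidity matched the growth control, and used to set the next MIC. MIC by macrodilution.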

[3] = tested on: Streptococcus pneumoniae; assay: Antimicrobial activity against drug-resistant Streptococcus pneumoniae isolate 1077 after 29 passages with azithromycin measured after 10 antibiotic-free subculture by multi-step resistance selection technique; method in brief: as §1
[4] = tested on: Streptococcus pneumoniae; assay: Antimicrobial activity against drug-resistant Streptococcus pneumoniae isolate 3665 after 50 passages by multi-step resistance selection technique
Method in brief: (§3)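 Daily serial passage in broth at subinhibitory drug levels: 1 ml cation-adjusted Mueller-Hinton broth with 5% lysed horse blood; fresh broth for tigecycline. Each day 10 μl inoculum taken from the tube one to two dilutions below MIC matching growth-control turbidity, used to set next MIC. Continued until ≥8-fold MIC rise, minimum 14, maximum 50 passages; MIC read by macrodilution.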

[5] = tested on: Streptococcus pneumoniae; assay: Antimicrobial activity against drug-resistant Streptococcus pneumoniae isolate 24 by NCCLS M7-A7 method
[6] = tested on: Streptococcus pneumoniae; assay: Antimicrobial activity against drug-resistant Streptococcus pneumoniae isolate 3009 after 18 passages with levofloxacin measured after 10 antibiotic-free subculture by multi-step resistance selection technique; method in brief: as §1
[7] = tested on: Streptococcus pneumoniae; assay: Antimicrobial activity against drug-resistant Streptococcus pneumoniae isolate 3243 after 29 passages with Telithromycin measured after 10 antibiotic-free subculture by multi-step resistance selection technique; method in brief: as §1
[8] = tested on: Streptococcus pneumoniae; assay: Antimicrobial activity against drug-resistant Streptococcus pneumoniae isolate 3676 after 50 passages by multi-step resistance selection technique; method in brief: as §3
[9] = tested on: Streptococcus pneumoniae; assay: Antimicrobial activity against drug-resistant Streptococcus pneumoniae isolate 3274 by NCCLS M7-A7 method
[10] = tested on: Streptococcus pneumoniae; assay: Antimicrobial activity against drug-resistant Streptococcus pneumoniae isolate 2527 after 14 passages with gemifloxacin measured after 10 antibiotic-free subculture by multi-step resistance selection technique; method in brief: as §1
[11] = tested on: Streptococcus pneumoniae; assay: Antimicrobial activity against drug-resistant Streptococcus pneumoniae isolate 1635 after 49 passages with clarithromycin measured after 10 antibiotic-free subculture by multi-step resistance selection technique
[12] = tested on: Streptococcus pneumoniae; assay: Antimicrobial activity against drug-resistant Streptococcus pneumoniae isolate 3676 after 14 passages with Telithromycin measured after 10 antibiotic-free subculture by multi-step resistance selection technique
[13] = tested on: Streptococcus pneumoniae; assay: Antimicrobial activity against drug-resistant Streptococcus pneumoniae isolate 37 by NCCLS M7-A7 method
[14] = tested on: Streptococcus pneumoniae; assay: Antimicrobial activity against drug-resistant Streptococcus pneumoniae isolate 1076 after 35 passages with moxifloxacin measured after 10 antibiotic-free subculture by multi-step resistance selection technique; method in brief: as §1
[15] = tested on: Streptococcus pneumoniae; assay: Antimicrobial activity against drug-resistant Streptococcus pneumoniae isolate 1077 after 15 passages with Telithromycin measured after 10 antibiotic-free subculture by multi-step resistance selection technique; method in brief: as §1
[16] = tested on: Streptococcus pneumoniae; assay: Antimicrobial activity against drug-resistant Streptococcus pneumoniae isolate 2527 after 20 passages by multi-step resistance selection technique
[17] = tested on: Streptococcus pneumoniae; assay: Antimicrobial activity against drug-resistant Streptococcus pneumoniae isolate 3676 after 44 passages with clarithromycin measured after 10 antibiotic-free subculture by multi-step resistance selection technique
[18] = tested on: Streptococcus pneumoniae; assay: Antimicrobial activity against drug-resistant Streptococcus pneumoniae isolate 3665 after 14 passages with Telithromycin measured after 10 antibiotic-free subculture by multi-step resistance selection technique
[19] = tested on: Streptococcus pneumoniae; assay: Antimicrobial activity against drug-resistant Streptococcus pneumoniae isolate 37 after 14 passages with Telithromycin measured after 10 antibiotic-free subculture by multi-step resistance selection technique
[20] = tested on: Streptococcus pneumoniae; assay: Antimicrobial activity against drug-resistant Streptococcus pneumoniae isolate 3243 after 33 passages with azithromycin measured after 10 antibiotic-free subculture by multi-step resistance selection technique; method in brief: as §1
[21] = tested on: Streptococcus pneumoniae; assay: Antimicrobial activity against drug-resistant Streptococcus pneumoniae isolate 3009 after 19 passages with moxifloxacin measured after 10 antibiotic-free subculture by multi-step resistance selection technique; method in brief: as §1
[22] = tested on: Streptococcus pneumoniae; assay: Antimicrobial activity against drug-resistant Streptococcus pneumoniae isolate 1077 after 29 passages by multi-step resistance selection technique
Method in brief: as §2, with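 “MIC. […]” for “MIC.”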

[23] = tested on: Streptococcus pneumoniae; assay: Antimicrobial activity against drug-resistant Streptococcus pneumoniae isolate 1635 after 14 passages with clindamycin measured after 10 antibiotic-free subculture by multi-step resistance selection technique
[24] = tested on: Streptococcus pneumoniae; assay: Antimicrobial activity against drug-resistant Streptococcus pneumoniae isolate 3665 after 26 passages with clarithromycin measured after 10 antibiotic-free subculture by multi-step resistance selection technique
[25] = tested on: Streptococcus pneumoniae; assay: Antimicrobial activity against drug-resistant Streptococcus pneumoniae isolate 3665 by NCCLS M7-A7 method
[26] = tested on: Streptococcus pneumoniae; assay: Antimicrobial activity against drug-resistant Streptococcus pneumoniae isolate 2527 by NCCLS M7-A7 method
[27] = tested on: Streptococcus pneumoniae; assay: Antimicrobial activity against drug-resistant Streptococcus pneumoniae isolate 1077 by NCCLS M7-A7 method
[28] = tested on: Streptococcus pneumoniae; assay: Antimicrobial activity against drug-resistant Streptococcus pneumoniae isolate 3676 by NCCLS M7-A7 method
[29] = tested on: Streptococcus pneumoniae; assay: Antimicrobial activity against drug-resistant Streptococcus pneumoniae isolate 24 after 50 passages with moxifloxacin measured after 10 antibiotic-free subculture by multi-step resistance selection technique; method in brief: as §1
[30] = tested on: Streptococcus pneumoniae; assay: Antimicrobial activity against drug-resistant Streptococcus pneumoniae isolate 3243 by NCCLS M7-A7 method
[31] = tested on: Streptococcus pneumoniae; assay: Antimicrobial activity against drug-resistant Streptococcus pneumoniae isolate 3413 by NCCLS M7-A7 method
[32] = tested on: Streptococcus pneumoniae; assay: Antimicrobial activity against drug-resistant Streptococcus pneumoniae isolate 3243 after 20 passages with moxifloxacin measured after 10 antibiotic-free subculture by multi-step resistance selection technique; method in brief: as §1
[33] = tested on: Streptococcus pneumoniae; assay: Antimicrobial activity against drug-resistant Streptococcus pneumoniae isolate 3243 after 33 passages by multi-step resistance selection technique
Method in brief: as §2, with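 “MIC. […]” for “MIC.”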

[34] = tested on: Streptococcus pneumoniae; assay: Antimicrobial activity against drug-resistant Streptococcus pneumoniae isolate 3676 after 50 passages with moxifloxacin measured after 10 antibiotic-free subculture by multi-step resistance selection technique
[35] = tested on: Streptococcus pneumoniae; assay: Antimicrobial activity against drug-resistant Streptococcus pneumoniae isolate 3665 after 38 passages with moxifloxacin measured after 10 antibiotic-free subculture by multi-step resistance selection technique
[36] = tested on: Streptococcus pneumoniae; assay: Antimicrobial activity against drug-resistant Streptococcus pneumoniae isolate 1635 after 14 passages by multi-step resistance selection technique
Method in brief: as §2, with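 “MIC. […]” for “MIC.”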

[37] = tested on: Streptococcus pneumoniae; assay: Antimicrobial activity against drug-resistant Streptococcus pneumoniae isolate 2527 after 20 passages with azithromycin measured after 10 antibiotic-free subculture by multi-step resistance selection technique; method in brief: as §1
[38] = tested on: Streptococcus pneumoniae; assay: Antimicrobial activity against drug-resistant Streptococcus pneumoniae isolate 3274 after 48 passages with Telithromycin measured after 10 antibiotic-free subculture by multi-step resistance selection technique; method in brief: as §1
[39] = tested on: Streptococcus pneumoniae; assay: Antimicrobial activity against drug-resistant Streptococcus pneumoniae isolate 3243 after 41 passages with clarithromycin measured after 10 antibiotic-free subculture by multi-step resistance selection technique
[40] = tested on: Streptococcus pneumoniae; assay: Antimicrobial activity against drug-resistant Streptococcus pneumoniae isolate 1635 by NCCLS M7-A7 method
[41] = tested on: Streptococcus pneumoniae; assay: Antimicrobial activity against drug-resistant Streptococcus pneumoniae isolate 24 after 14 passages with Telithromycin measured after 10 antibiotic-free subculture by multi-step resistance selection technique; method in brief: as §1
[42] = tested on: Streptococcus pneumoniae; assay: Antimicrobial activity against drug-resistant Streptococcus pneumoniae isolate 3009 after 25 passages with clarithromycin measured after 10 antibiotic-free subculture by multi-step resistance selection technique
[43] = tested on: Streptococcus pneumoniae; assay: Antimicrobial activity against drug-resistant Streptococcus pneumoniae isolate 1077 after 49 passages with clindamycin measured after 10 antibiotic-free subculture by multi-step resistance selection technique
[44] = tested on: Streptococcus pneumoniae; assay: Antimicrobial activity against drug-resistant Streptococcus pneumoniae isolate 1076 after 14 passages with Telithromycin measured after 10 antibiotic-free subculture by multi-step resistance selection technique; method in brief: as §1
[45] = tested on: Streptococcus pneumoniae; assay: Antimicrobial activity against drug-resistant Streptococcus pneumoniae isolate 1076 by NCCLS M7-A7 method
[46] = tested on: Streptococcus pneumoniae; assay: Antimicrobial activity against drug-resistant Streptococcus pneumoniae isolate 3413 after 30 passages with Telithromycin measured after 10 antibiotic-free subculture by multi-step resistance selection technique; method in brief: as §1
[47] = tested on: Streptococcus pneumoniae; assay: Antimicrobial activity against drug-resistant Streptococcus pneumoniae isolate 3009 by NCCLS M7-A7 method
[48] = tested on: Streptococcus pneumoniae; assay: Antimicrobial activity against drug-resistant Streptococcus pneumoniae isolate 3009 after 21 passages with gemifloxacin measured after 10 antibiotic-free subculture by multi-step resistance selection technique; method in brief: as §1

SMILES: CC[C@H]1OC(=O)[C@H](C)[C@@H](O[C@H]2C[C@@](C)(OC)[C@@H](O)[C@H](C)O2)[C@H](C)[C@@H](O[C@@H]2O[C@H](C)C[C@H](N(C)C)[C@H]2O)[C@](C)(O)C[C@@H](C)CN(C)[C@H](C)[C@@H](O)[C@]1(C)O [AZITHROMYCIN]
- MIC [1]: > 64 µg/mL
- MIC [2]: 0.008 µg/mL (≈ 0.0107 µM)
- MIC [3]: > 64 µg/mL
- MIC [4]: 16 µg/mL (≈ 21.4 µM)
- MIC [5]: > 64 µg/mL
- MIC [6]: > 64 µg/mL
- MIC [7]: > 64 µg/mL
- MIC [8]: 8 µg/mL (≈ 10.7 µM)
- MIC [9]: 0.008 µg/mL (≈ 0.0107 µM)
- MIC [10]: 0.03 µg/mL (≈ 0.0401 µM)
- MIC [11]: > 64 µg/mL
- MIC [12]: 2 µg/mL (≈ 2.67 µM)
- MIC [13]: > 64 µg/mL
- MIC [14]: > 64 µg/mL
- MIC [15]: > 64 µg/mL
- MIC [16]: 4 µg/mL (≈ 5.34 µM)
- MIC [17]: 16 µg/mL (≈ 21.4 µM)
- MIC [18]: 4 µg/mL (≈ 5.34 µM)
- MIC [19]: > 64 µg/mL
- MIC [20]: 0.5 µg/mL (≈ 0.668 µM)
- MIC [21]: > 64 µg/mL
- MIC [22]: > 64 µg/mL
- MIC [23]: 4 µg/mL (≈ 5.34 µM)
- MIC [24]: 8 µg/mL (≈ 10.7 µM)
- MIC [25]: 8 µg/mL (≈ 10.7 µM)
- MIC [26]: 0.016 µg/mL (≈ 0.0214 µM)
- MIC [27]: 0.03 µg/mL (≈ 0.0401 µM)
- MIC [28]: 4 µg/mL (≈ 5.34 µM)
- MIC [29]: > 64 µg/mL
- MIC [30]: 0.03 µg/mL (≈ 0.0401 µM)
- MIC [31]: > 64 µg/mL
- MIC [32]: 0.016 µg/mL (≈ 0.0214 µM)
- MIC [33]: 0.25 µg/mL (≈ 0.334 µM)
- MIC [34]: 4 µg/mL (≈ 5.34 µM)
- MIC [35]: 8 µg/mL (≈ 10.7 µM)
- MIC [36]: > 64 µg/mL
- MIC [37]: 4 µg/mL (≈ 5.34 µM)
- MIC [38]: 1 µg/mL (≈ 1.34 µM)
- MIC [39]: 1 µg/mL (≈ 1.34 µM)
- MIC [40]: 2 µg/mL (≈ 2.67 µM)
- MIC [41]: > 64 µg/mL
- MIC [42]: > 64 µg/mL
- MIC [43]: > 64 µg/mL
- MIC [44]: > 64 µg/mL
- MIC [45]: > 64 µg/mL
- MIC [46]: > 64 µg/mL
- MIC [47]: > 64 µg/mL
- MIC [48]: > 64 µg/mL

Source: ChEMBL document CHEMBL1151428, “Capability of 11 antipneumococcal antibiotics to select for resistance by multistep and single-step methodologies” (2007)
